The nature of data set [1]: Pro-oxidant activity in 1% cremophor EL or rose Bengal assessed as singlet oxygen radical generation by measuring photo-induced fading of 4-nitroso-N,N-dimethylaniline at 6.1 uM in presence of laser radiation and histidine measured every 5 to 10 mins in presence of singlet oxygen quencher NaN3 by absorption spectroscopy. The class given is functional.
A short description of data set [2]: Drug uptake in tumor of F1 mouse implanted with mouse S37 cells assessed as normalized fluorescence units at 2.5 mg/kg, iv measured after 15 mins in presence of He-Ne laser radiation by local fluorescence spectroscopic analysis. The class given is ADME, organism-based, Neoplasm. Particulars: in vivo, 0.25 h. In short, it runs like this:
(§1)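 S37 sarcoma-bearing immunocompetent F1 mice (18−22 g) given PS 2.5 mg/kg iv. Animals sacrificed at 0.25, 0.5, 2, 4 and 24 h, with three animals per time point. Skin, tumor and organ samples were read ex vivo by contact local fluorescence spectroscopy under He−Ne 632.8 nm excitation. Integrated 640−900 nm emission was normalized to the backscattered laser signal to give FN.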

Data set [3] in a line: Phototoxicity against mouse S37 cells implanted in F1 mouse assessed as tumor growth inhibition at 2.5 mg/kg, iv preincubated for 15 mins with subsequent 150 J/cm2 irradiation measured on day 15 post irradiation relative to control. Format: functional. The conditions noted are these: S37, light or radiation study, read-out: TGI. The essentials: (§2)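 S37 sarcoma mice treated on day 7 of tumor growth with compound iv; tumors 140–160 mm3 beforehand, droperidol 0.25 mg ip as anesthetic. LED irradiation at 800 ± 21 nm, 100 mW/cm2, 150 J/cm2, given 15 or 30 min after dosing. Controls got iv 0.9% NaCl. Volume = d1×d2×d3×0.52; TGI = […]×100%.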

Data set [4] can be described thus: Phototoxicity against mouse S37 cells implanted in F1 mouse assessed as tumor growth inhibition at 5 mg/kg, iv preincubated for 15 mins with subsequent 150 J/cm2 irradiation measured on day 18 post irradiation relative to control. The class given is functional. Particulars: S37, light or radiation study, read-out: TGI. The essentials:
as §2

Data set [5] is described as follows: Phototoxicity against mouse S37 cells implanted in F1 mouse assessed as tumor growth inhibition at 5 mg/kg, iv preincubated for 15 mins with subsequent 150 J/cm2 irradiation measured on day 8 post irradiation relative to control. Format: functional. Particulars: S37, light or radiation study, read-out: TGI. The essentials:
as §2

Data set [6] can be described thus: Phototoxicity against mouse S37 cells implanted in F1 mouse assessed as tumor growth inhibition at 2.5 mg/kg, iv preincubated for 15 mins with subsequent 150 J/cm2 irradiation measured on day 18 post irradiation relative to control. The class given is functional. The conditions noted are these: S37, light or radiation study, read-out: TGI. In short, it runs like this:
as §2

The nature of data set [7]: Phototoxicity against mouse S37 cells implanted in F1 mouse assessed as tumor growth inhibition at 5 mg/kg, iv preincubated for 15 mins with subsequent 150 J/cm2 irradiation measured on day 15 post irradiation relative to control. The class given is functional. The conditions noted are these: S37, light or radiation study, read-out: TGI. The essentials: as §2
Data set [8] is described as follows: Phototoxicity against rat Sarcoma M1 cells implanted in rat assessed as volume of tumor necrotic zones at 2.5 mg/kg, ip administered as single dose on day 11 after inoculation followed by 300 J/cm2 irradiation after 2.5 to 3 hrs measured on day 1 post photodynamic therapy (reference value: 32 +/- 6 %). The class given is functional. In short, it runs like this: (§3)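 Rat M1 sarcoma was implanted subcutaneously in the left thigh, with randomisation on day 10. A single 2.5 mg/kg ip dose was given on day 11, then 810 nm laser (0.51 W/cm2, 300 J/cm2, 10 min) after 2.5−3 h. Tumours were sectioned on days 1, 3 and 12 after PDT (controls days 12, 14, 23), five animals per point. Parenchyma and necrotic zone volumes were estimated on hematoxylin and eosin staining.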

Data set [9] is described as follows: Pro-oxidant activity in 1% cremophor EL or rose Bengal assessed as singlet oxygen radical generation by measuring photo-induced fading of 4-nitroso-N,N-dimethylaniline at 3.4 uM in presence of laser radiation and histidine measured every 5 to 10 mins in presence of singlet oxygen quencher NaN3 by absorption spectroscopy. The class given is functional.
Data set [10] in a line: Phototoxicity against rat Sarcoma M1 cells implanted in rat assessed as mitotic index at 2.5 mg/kg, ip administered as single dose on day 11 after inoculation followed by 300 J/cm2 irradiation after 2.5 to 3 hrs measured on day 1 post photodynamic therapy (reference value: 1.9 +/- 0.2 %). The class given is functional. In short, it runs like this:
(§4)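 Rats with M1 sarcoma implanted subcutaneously in the left thigh were randomized on day 10, 25 per group. Single ip dose of 2.5 mg/kg on day 11; laser irradiation 2.5–3 h later at 810 nm, 0.51 W/cm2, 300 J/cm2, 10 min over a 1.5 cm field. Five rats sampled per time point for H&E histology, PCNA immunohistochemistry (1:200) and tumor volume. Untreated controls; Student's test, p < 0.05.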

The nature of data set [11]: Drug uptake in tumor of F1 mouse implanted with mouse S37 cells assessed as normalized fluorescence units at 2.5 mg/kg, iv measured after 30 mins in presence of He-Ne laser radiation by local fluorescence spectroscopic analysis. Format: ADME, organism-based, Neoplasm. Particulars: in vivo, 0.5 h. The essentials: as §1
Data set [12] is described as follows: Phototoxicity against rat Sarcoma M1 cells implanted in rat assessed as tumor volume at 2.5 mg/kg, ip administered as single dose on day 11 after inoculation followed by 300 J/cm2 irradiation after 2.5 to 3 hrs measured on day 12 post photodynamic therapy (reference value: 12 +/- 3 mm3). Format: functional. The essentials: as §4
Data set [13] is described as follows: Phototoxicity against rat Sarcoma M1 cells implanted in rat assessed as apoptotic index at 2.5 mg/kg, ip administered as single dose on day 11 after inoculation followed by 300 J/cm2 irradiation after 2.5 to 3 hrs measured on day 1 post photodynamic therapy (reference value: 0.29 +/- 0.02 %). The class given is functional. In short, it runs like this: as §4

Data set [14] is described as follows: Phototoxicity against rat Sarcoma M1 cells implanted in rat assessed as volume of PCNA-positive cells in tumor parenchyma at 2.5 mg/kg, ip administered as single dose on day 11 after inoculation followed by 300 J/cm2 irradiation after 2.5 to 3 hrs measured on day 1 post photodynamic therapy (reference value: 71 +/- 3 %). The class given is functional. The essentials:
as §4

A short description of data set [15]: Phototoxicity against rat Sarcoma M1 cells implanted in rat assessed as volume of tumor necrotic zones at 2.5 mg/kg, ip administered as single dose on day 11 after inoculation followed by 300 J/cm2 irradiation after 2.5 to 3 hrs measured on day 12 post photodynamic therapy (reference value: 44 +/- 3%). Format: functional. The essentials: as §3
The nature of data set [16]: Drug uptake in skin tumor of F1 mouse implanted with mouse S37 cells assessed as normalized fluorescence at 2.5 mg/kg, iv measured after 30 mins post injection in presence of He-Ne laser radiation by local fluorescence spectroscopic analysis. The class given is ADME, organism-based. The conditions noted are these: in vivo, 0.5 h. In short, it runs like this: as §1
The nature of data set [17]: Phototoxicity against rat Sarcoma M1 cells implanted in rat assessed as volume of tumor parenchyma at 2.5 mg/kg, ip administered as single dose on day 11 after inoculation followed by 300 J/cm2 irradiation after 2.5 to 3 hrs measured on day 12 post photodynamic therapy by hematoxylin and eosin staining based assay (reference value: 56 +/- 3%). Format: functional. The essentials:
as §3

For a further data set, the system named is Sarcoma M1. Put plainly: Phototoxicity against rat Sarcoma M1 cells implanted in rat assessed as damage to tumor nodes at 2.5 mg/kg, ip administered as single dose on day 11 post inoculation followed by 300 J/cm2 irradiation after 2.5 to 3 hrs measured on day 2 post photodynamic therapy by hematoxylin and eosin staining based assay. Format: functional, organism-based.

A short description of data set [18]: Phototoxicity against rat Sarcoma M1 cells implanted in rat assessed as apoptotic index at 2.5 mg/kg, ip administered as single dose on day 11 after inoculation followed by 300 J/cm2 irradiation after 2.5 to 3 hrs measured on day 3 post photodynamic therapy (reference value: 0.31 +/- 0.02%). The class given is functional. In short, it runs like this:
as §4

Activity calls are given as the source filed them. The rule behind the calls is not given here.

With `CCCO/N=C(\C)c1c(C)c2cc3nc(c4c5[nH]c(cc6nc(cc1[nH]2)[C@H](C)[C@H]6CC)c(C)c5C(=O)N(OCCC)C4=O)[C@@H](CCC(=O)OC)[C@@H]3C`, in [1], the outcome was inactive. The Flu intensity in data set [2] is listed as 4.4 RU. For the same molecule, the inhibition in vivo at 2.5 mg/kg in data set [3] and in data set [6] was 100% each time. In addition, the inhibition in vivo at 5 mg/kg in data set [4], in [5] and in data set [7] was 100% throughout.

For `CCCO/N=C(\C)c1c(C)c2cc3nc(c4c5[nH]c(cc6nc(cc1[nH]2)[C@@H](C)[C@@H]6CC)c(C)c5C(=O)N(OCCC)C4=O)[C@H](CCC(=O)NCCSSCCNC(=O)CC[C@@H]1c2nc(cc4[nH]c(cc5nc(cc6[nH]c7c2C(=O)N(OCCC)C(=O)c7c6C)[C@H](CC)[C@H]5C)c(/C(C)=N/OCCC)c4C)[C@H]1C)[C@H]3C`, the Activity worked out at 60% in data set [8]; 1.2% in data set [10]; 0.44 mm3 in data set [12]; 0.39% in data set [13]; 26% in data set [14]; 71% in [15]. In addition, the Activity in data set [17] was found to be 30%; in [18], 0.43%. The result in data set [9] was inactive. In addition, the Flu intensity in data set [11] amounted to 4 RU; in [16], 2.2 RU. Further, the result in the data set on Sarcoma M1 was Active.
